From ChEMBL document CHEMBL1122961 (J Med Chem, 1985)
Calls of active or inactive are those of the source. No cut-off for these calls is given here.

Key:
Dopamine receptor [1] = target: T1, Dopamine receptor (Bos taurus, UniProt Q95136+P20288); test: In vitro inhibitory activity against dopamine receptor from calf caudate using [3H]dopamine as radioligand; format: protein assay
In short: (§1)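 Displacement binding on brain homogenates as earlier described; four to six test concentrations typically, each incubated in triplicate. IC50 in nM derived by appropriately weighted regression analysis.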

[2] = target: Serotonin (5-HT) receptor; test: In vitro inhibitory activity against serotonin receptor from rat frontal cortex using [3H]spiperone as radioligand; format: tissue-based
Rattus norvegicus [3] = test: In vivo inhibitory activity against basal prolactin in male rat after subcutaneous administration; format: functional; conditions: sc, read-out: ID50 (the source's name)
In short: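 Male rats given one subcutaneous injection and decapitated 4 h later; trunk blood serum collected. One to three groups of three rats per dose, sera of three rats pooled equally. Prolactin measured by double-antibody RIA, expressed against NIH rat Prl RP-1 standard. Dose giving 50% serum prolactin reduction estimated graphically.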

[4] = target: Serotonin (5-HT) receptor; test: In vitro inhibitory activity against serotonin receptor from whole rat brain using [3H]5-HT as radioligand
Rattus norvegicus [5] = test: In vivo inhibitory activity against ovum implantation in female rat after subcutaneous administration; format: functional; conditions: sc, read-out: ID50 (the source's name)
In short: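 Adult proestrus Ivanovas female rats mated with fertile males; sperm-positive females randomised next morning (day 1), 4-10 per group. Single subcutaneous dose on day 5; killed day 12, uteri inspected for fetuses or implantation sites, absence counted as inhibition.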

Dopamine receptor [6] = target: T1, Dopamine receptor; test: In vitro inhibitory activity against dopamine receptor from calf caudate using [3H]spiperone as radioligand; format: protein assay; in short: as §1
Rattus norvegicus [7] = test: In vivo inhibitory against lactation in female rat after peroral administration; format: functional; conditions: po, read-out: ID50 (the source's name)
In short: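 […] rats dosed once daily from day 5 to 8. Nursing behaviour checked daily; dams losing more than two pups excluded.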

[8] = target: T2, Adrenergic receptor alpha-2 (Rattus norvegicus, UniProt P22086+P19328+P22909); test: In vitro inhibitory activity against alpha-2 adrenergic receptor from rat brain minus cerebellum using [3H]clonidine as radioligand; format: tissue-based; in short: as §1
T2 sequence (P22086 whole entry): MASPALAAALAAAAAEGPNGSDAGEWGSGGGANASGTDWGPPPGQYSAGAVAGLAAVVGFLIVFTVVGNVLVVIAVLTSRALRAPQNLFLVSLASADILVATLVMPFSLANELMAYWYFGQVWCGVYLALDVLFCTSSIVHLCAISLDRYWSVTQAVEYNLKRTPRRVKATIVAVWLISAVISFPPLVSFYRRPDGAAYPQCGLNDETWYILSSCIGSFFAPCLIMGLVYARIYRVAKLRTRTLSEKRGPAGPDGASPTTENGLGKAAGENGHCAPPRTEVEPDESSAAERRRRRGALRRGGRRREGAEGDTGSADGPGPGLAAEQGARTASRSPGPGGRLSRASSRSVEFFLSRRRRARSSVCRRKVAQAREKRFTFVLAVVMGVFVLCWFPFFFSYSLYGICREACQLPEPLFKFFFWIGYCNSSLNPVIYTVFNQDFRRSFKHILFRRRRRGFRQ
T2 sequence (P19328 whole entry): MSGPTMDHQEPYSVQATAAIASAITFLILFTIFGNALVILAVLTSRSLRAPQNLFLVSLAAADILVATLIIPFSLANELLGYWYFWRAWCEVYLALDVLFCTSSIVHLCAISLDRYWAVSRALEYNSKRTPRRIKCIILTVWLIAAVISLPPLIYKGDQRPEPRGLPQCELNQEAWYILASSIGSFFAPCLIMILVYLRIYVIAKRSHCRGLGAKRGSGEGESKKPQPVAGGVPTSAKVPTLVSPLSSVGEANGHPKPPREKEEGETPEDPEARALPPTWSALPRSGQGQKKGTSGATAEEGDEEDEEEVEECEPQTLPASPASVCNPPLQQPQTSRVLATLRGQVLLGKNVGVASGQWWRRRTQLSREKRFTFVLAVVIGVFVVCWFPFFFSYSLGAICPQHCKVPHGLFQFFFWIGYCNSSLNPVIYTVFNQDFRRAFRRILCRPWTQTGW
T2 sequence (P22909 whole entry): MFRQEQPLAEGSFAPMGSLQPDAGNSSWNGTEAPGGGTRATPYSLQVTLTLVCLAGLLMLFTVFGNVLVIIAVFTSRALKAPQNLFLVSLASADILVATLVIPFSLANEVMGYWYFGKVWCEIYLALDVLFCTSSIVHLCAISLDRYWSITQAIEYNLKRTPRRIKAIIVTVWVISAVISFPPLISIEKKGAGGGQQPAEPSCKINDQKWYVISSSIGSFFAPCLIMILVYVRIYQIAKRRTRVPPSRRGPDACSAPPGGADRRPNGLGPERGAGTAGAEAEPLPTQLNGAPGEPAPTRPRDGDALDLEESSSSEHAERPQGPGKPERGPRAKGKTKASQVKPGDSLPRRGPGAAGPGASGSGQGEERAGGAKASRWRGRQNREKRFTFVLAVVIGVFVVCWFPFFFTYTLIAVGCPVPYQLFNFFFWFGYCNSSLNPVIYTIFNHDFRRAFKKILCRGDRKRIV

[9] = target: T3, Adrenergic receptor alpha-1 (Rattus norvegicus, UniProt P15823+P23944+P43140); test: In vitro inhibitory activity against alpha-1 adrenergic receptor from whole rat brain using [3H]WB-4101 as radioligand; in short: as §1
T3 sequence (P15823 whole entry): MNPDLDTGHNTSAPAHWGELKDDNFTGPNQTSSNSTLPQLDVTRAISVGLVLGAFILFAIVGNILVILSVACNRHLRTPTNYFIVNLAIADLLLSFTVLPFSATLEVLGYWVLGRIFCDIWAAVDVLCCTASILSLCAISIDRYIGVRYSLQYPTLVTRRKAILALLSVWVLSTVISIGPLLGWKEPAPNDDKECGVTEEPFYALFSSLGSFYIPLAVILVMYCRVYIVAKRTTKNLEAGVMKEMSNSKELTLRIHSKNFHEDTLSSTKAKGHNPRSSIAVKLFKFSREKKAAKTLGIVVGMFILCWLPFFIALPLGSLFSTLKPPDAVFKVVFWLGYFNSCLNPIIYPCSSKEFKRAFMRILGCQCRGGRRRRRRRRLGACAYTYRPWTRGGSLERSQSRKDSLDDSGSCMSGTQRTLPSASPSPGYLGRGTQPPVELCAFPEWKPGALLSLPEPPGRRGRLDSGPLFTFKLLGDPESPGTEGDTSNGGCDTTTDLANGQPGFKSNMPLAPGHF
T3 sequence (P23944 whole entry): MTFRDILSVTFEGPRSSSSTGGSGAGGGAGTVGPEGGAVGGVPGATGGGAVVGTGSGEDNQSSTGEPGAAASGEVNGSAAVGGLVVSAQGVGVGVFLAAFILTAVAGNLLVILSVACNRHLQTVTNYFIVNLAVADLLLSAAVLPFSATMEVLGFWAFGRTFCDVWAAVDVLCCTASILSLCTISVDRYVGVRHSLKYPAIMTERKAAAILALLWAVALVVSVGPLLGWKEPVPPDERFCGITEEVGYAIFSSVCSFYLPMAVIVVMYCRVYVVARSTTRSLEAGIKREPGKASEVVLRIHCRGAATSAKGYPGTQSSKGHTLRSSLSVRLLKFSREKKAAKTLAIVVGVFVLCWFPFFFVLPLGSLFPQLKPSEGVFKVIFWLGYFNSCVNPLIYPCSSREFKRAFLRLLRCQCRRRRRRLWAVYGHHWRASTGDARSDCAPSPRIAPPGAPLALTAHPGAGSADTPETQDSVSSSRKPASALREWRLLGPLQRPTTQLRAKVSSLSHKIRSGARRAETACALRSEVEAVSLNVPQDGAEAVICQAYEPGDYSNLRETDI
T3 sequence (P43140 whole entry): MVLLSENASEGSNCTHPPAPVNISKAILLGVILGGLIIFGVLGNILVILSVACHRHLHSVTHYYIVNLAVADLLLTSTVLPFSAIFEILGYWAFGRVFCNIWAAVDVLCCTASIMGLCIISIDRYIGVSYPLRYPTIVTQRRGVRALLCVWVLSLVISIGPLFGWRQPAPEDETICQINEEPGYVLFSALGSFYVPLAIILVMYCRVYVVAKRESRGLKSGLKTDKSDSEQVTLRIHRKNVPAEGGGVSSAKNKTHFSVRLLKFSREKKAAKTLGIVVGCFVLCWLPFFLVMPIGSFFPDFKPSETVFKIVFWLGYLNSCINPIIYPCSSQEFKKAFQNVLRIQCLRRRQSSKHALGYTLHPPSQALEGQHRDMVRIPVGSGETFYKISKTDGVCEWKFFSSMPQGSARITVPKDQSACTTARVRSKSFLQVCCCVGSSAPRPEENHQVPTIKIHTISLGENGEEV

Rattus norvegicus [10] = test: In vivo against inhibitory against lactation in female rat after peroral administration; i = No effect; format: functional, organism-based
Rattus norvegicus [11] = test: In vivo inhibitory activity against ovum implantation in female rat after subcutaneous administration; i = No effect; format: functional, organism-based
In short: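 Adult proestrus Ivanovas female rats paired with males of proven fertility; sperm-positive next morning (day 1), randomised 4-10 per group. Single sc dose on day 5; killed day 12, uteri inspected for fetuses or implantation sites, none counting as inhibited.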

SMILES	IC50 (Dopamine receptor [1])	IC50 [2]	ED50 (Rattus norvegicus [3])	IC50 [4]	ED50 (Rattus norvegicus [5])	IC50 (Dopamine receptor [6])	ED50 (Rattus norvegicus [7])	IC50 [8]	IC50 [9]	ID50 (Rattus norvegicus [10])	ID50 (Rattus norvegicus [11])
CCCN1C[C@@H](CSC)C[C@@H]2Cc3c(O)cccc3C[C@H]21	22 nM	720 nM	0.004 mg/kg	2000 nM	0.018 mg/kg	60 nM	0.058 mg/kg	250 nM	640 nM		
CCN(CC)S(=O)(=O)N[C@H]1C[C@@H]2c3cccc4[nH]cc(c34)C[C@H]2N(C)C1 [ETISULERGINE]				> 5000 nM	0.028 mg/kg		0.19 mg/kg				
CN1CCc2cccc3c2[C@H]1Cc1ccc(O)c(O)c1-3 [APOMORPHINE]				> 10000 nM						inactive	inactive
CCCN1CC(NS(=O)(=O)N(CC)CC)CC2Cc3c(O)cccc3CC21 (stereo not drawn) [QUINAGOLIDE]			0.005 mg/kg		0.017 mg/kg		0.03 mg/kg				
CCCN1C[C@H](CSC)C[C@@H]2c3cccc4[nH]cc(c34)C[C@H]21 [PERGOLIDE]		140 nM	0.0013 mg/kg	385 nM	0.021 mg/kg				550 nM		
